Laboratory results from ChEMBL document CHEMBL2417545, “6-methoxy-7-benzofuranoxy and 6-methoxy-7-indolyloxy analogues of 2-[2-(2,6-Dimethoxyphenoxy)ethyl]aminomethyl-1,4-benzodioxane (WB4101):1 discovery of a potent and selective α1D-adrenoceptor antagonist” (J Med Chem, 2013).

Experiments:
[1] = species on record: Rattus norvegicus; assay: Selectivity ratio of Ki for alpha-1D adrenoreceptor in Sprague-Dawley rat thoracic aorta to Ki for alpha-1A adrenoreceptor in Sprague-Dawley rat prostatic vas deferens; type: tissue-based
[2] = species on record: Rattus norvegicus; assay: Selectivity ratio of Ki for alpha-1D adrenoreceptor in Sprague-Dawley rat thoracic aorta to Ki for alpha-1B adrenoreceptor in Sprague-Dawley rat spleen; type: tissue-based
[3] = target: T1, Alpha-1A adrenergic receptor (Rattus norvegicus, UniProt P43140); assay: Antagonist activity at alpha-1A adrenoreceptor in Sprague-Dawley rat prostate assessed as inhibition of noradrenaline-induced tissue contraction after 30 mins by Schild plot analysis; set-up: species or system Prostate gland; details: read-out: pA2 (converted)
T1 sequence (P43140 whole entry): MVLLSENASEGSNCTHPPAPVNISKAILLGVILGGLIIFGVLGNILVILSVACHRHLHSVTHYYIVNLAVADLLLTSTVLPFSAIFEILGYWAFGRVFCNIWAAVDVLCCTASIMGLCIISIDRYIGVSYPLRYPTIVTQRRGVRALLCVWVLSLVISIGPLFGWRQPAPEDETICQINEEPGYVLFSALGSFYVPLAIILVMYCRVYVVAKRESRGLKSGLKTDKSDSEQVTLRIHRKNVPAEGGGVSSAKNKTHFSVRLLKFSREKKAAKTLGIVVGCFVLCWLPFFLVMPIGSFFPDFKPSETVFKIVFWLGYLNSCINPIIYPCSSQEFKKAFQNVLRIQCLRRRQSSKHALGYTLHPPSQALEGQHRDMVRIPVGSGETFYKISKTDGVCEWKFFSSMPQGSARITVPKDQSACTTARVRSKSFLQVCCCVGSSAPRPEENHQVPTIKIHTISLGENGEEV
Summary of the method: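 Isolated prostatic portion of vas deferens from 200−250 g rats, in gassed (95% O₂/5% CO₂) physiological salt solution at pH 7.4 with desipramine 0.01 μM. Cumulative isotonic (−)-noradrenaline curves were run at 30 min intervals, the first discarded and the second taken as control, then a third after 30 min with antagonist. pA₂ from Schild plot, at least three antagonist concentrations, each tested 3−5 times.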

[4] = target: T2, Alpha-1D adrenergic receptor (Homo sapiens, UniProt P25100); assay: Displacement of [3H]prazosin from human alpha-1D adrenoreceptor expressed in CHO cells after 30 mins; type: cell-based
T2 sequence (P25100 whole entry): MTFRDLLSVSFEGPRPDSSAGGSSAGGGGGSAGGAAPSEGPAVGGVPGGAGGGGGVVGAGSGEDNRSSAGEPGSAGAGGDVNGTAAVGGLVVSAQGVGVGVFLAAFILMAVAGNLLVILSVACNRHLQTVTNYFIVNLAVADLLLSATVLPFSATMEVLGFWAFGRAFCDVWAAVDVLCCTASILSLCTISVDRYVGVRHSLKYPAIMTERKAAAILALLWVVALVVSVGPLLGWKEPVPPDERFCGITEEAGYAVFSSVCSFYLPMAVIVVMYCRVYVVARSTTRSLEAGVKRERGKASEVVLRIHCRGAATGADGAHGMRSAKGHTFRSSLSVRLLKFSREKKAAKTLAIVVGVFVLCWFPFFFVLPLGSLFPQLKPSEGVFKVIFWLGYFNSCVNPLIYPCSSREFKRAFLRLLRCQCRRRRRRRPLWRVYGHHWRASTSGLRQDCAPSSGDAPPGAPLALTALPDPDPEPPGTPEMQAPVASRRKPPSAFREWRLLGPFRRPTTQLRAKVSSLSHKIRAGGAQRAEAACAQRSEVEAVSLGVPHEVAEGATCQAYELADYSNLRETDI
Summary of the method: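 Membranes from CHO cells expressing each α₁-AR subtype, incubated 30 min at 25 °C in 50 mM Tris HCl pH 7.7 with 10 μM pargyline and 0.1% ascorbic acid, plus 0.5 nM [³H]prazosin and varying test compound concentrations. Nonspecific binding was defined with 1 μM prazosin.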

[5] = target: T3, Alpha-1B adrenergic receptor (Rattus norvegicus, UniProt P15823); assay: Antagonist activity at alpha-1B adrenoreceptor in Sprague-Dawley rat spleen assessed as inhibition of phenylephrine-induced tissue contraction after 30 mins by Schild plot analysis; details: read-out: pA2 (converted)
T3 sequence (P15823 whole entry): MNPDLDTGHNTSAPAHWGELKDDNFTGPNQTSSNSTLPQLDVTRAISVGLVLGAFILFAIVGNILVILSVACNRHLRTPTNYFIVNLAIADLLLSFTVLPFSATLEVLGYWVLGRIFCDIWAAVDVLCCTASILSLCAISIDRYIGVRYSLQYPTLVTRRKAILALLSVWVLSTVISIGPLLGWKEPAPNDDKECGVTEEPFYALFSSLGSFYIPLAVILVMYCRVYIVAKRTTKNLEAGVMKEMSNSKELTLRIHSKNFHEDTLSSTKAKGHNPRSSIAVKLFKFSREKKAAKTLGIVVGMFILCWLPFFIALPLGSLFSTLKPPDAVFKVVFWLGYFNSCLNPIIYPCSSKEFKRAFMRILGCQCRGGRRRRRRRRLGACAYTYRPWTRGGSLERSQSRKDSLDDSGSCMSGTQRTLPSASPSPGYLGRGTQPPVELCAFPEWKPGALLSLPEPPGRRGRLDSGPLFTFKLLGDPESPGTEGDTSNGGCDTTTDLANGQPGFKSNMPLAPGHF
Summary of the method: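 Spleen from 250−300 g rats in gassed physiological salt solution with desipramine 0.01 μM and propranolol 1 μM. Isometric cumulative phenylephrine curves were run at 30 min intervals, the first discarded and the second taken as control, then a new curve after 30 min antagonist equilibration. pA₂ from Schild plot, at least three antagonist concentrations, each tested 3−5 times.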

[6] = species on record: Rattus norvegicus; assay: Selectivity ratio of Ki for alpha-1D adrenoreceptor in Sprague-Dawley rat thoracic aorta to Ki for alpha-1A adrenoreceptor in Sprague-Dawley rat prostate; type: tissue-based

Row | Kb [3] | Ki [4] | Kb [5] | Compound | Ratio Ki [1] | Ratio Ki [2] | Ratio Ki [6]
1 | 1.95 nM | 1.91 nM | 2.09 nM | COc1ccc2ccoc2c1OCCNC[C@H]1COc2ccccc2O1.Cl | 6 | 2 | –
2 | 13.2 nM | 631 nM | 17 nM | COc1ccc2cc[nH]c2c1OCCNC[C@H]1COc2ccccc2O1 | – | – | –
3 | 3.63 nM | 12.9 nM | 0.832 nM | COc1ccc2c(c1OCCNC[C@H]1COc3ccccc3O1)NCC2.Cl.Cl | – | – | –
4 | 13.2 nM | 2.24 nM | 3.24 nM | COc1ccc2c(c1OCCNC[C@H]1COc3ccccc3O1)OCC2.Cl | 129 | 12 | 50
